The source of these data is ChEMBL document CHEMBL1122632, “Synthesis and antitumor activity of cis-dichloroplatinum (II)-N-aminated nucleoside complexes” (J Med Chem, 1984).

Values joined by “and” are separate entries in the source; they are usually repeats but may differ in a detail not shown here. Equal entries are not always repeated.

The test system of experiment [1] is L1210. Briefly: In vitro inhibition of L1210 (murine leukemia) cell growth. It counts as functional, cell-based, Mus musculus. In a few lines: (§1)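 L1210 cells (10^5 in 1 mL) were grown in RPMI 1640 with 10% FCS and kanamycin, at 37 °C in CO2, for 48 h. Compounds were heated at 110 °C for 8 h, dissolved in medium and tested at ≥6 concentrations. Viability was scored by 0.17% Trypan blue exclusion against drug-free controls. IC50 was the concentration halving living cell number, taken from the log-probit dose-response curve.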

For experiment [2], the system named is Mus musculus. The experiment is described as follows: Blood urea nitrogen values in ICR mice after intraperitoneal administration at an equivalent molar dose of the LD50 of […](13 mg/kg) on day 6. It counts as functional, organism-based. The essentials: (§2)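 ICR mice (25-30 weeks, 39 ± 4 g), 5-6 per group, given one ip dose of 0.043 mmol/kg, equimolar to 13 mg/kg cis-DDP. On days 3, 6 and 9, blood was drawn from the heart under ether anesthesia and stored frozen. BUN was measured later by a modified urease indophenol method. Results are mean ± SD, mg/100 mL blood, compared with untreated controls.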

Experiment [3] relates to Mus musculus. The experiment is described as follows: Effect on kidney weight in ICR mice was determined after intraperitoneal administration on day 3. It counts as functional, organism-based. In a few lines: (§3)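 ICR mice (25-30 weeks, 39 ± 4 g), 5-6 per group, given one ip dose of 0.043 mmol/kg, equimolar to 13 mg/kg cis-DDP. Body and kidney weights were taken on days 3, 6 and 9 and compared with untreated controls. Weights are paired, mean ± SD.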

Experiment [4] relates to Mus musculus. Briefly: Effect on body weight in ICR mice was determined after intraperitoneal administration on day 3. It counts as functional, organism-based. In a few lines:
as §3

For experiment [5], the system named is Mus musculus. The experiment is described as follows: Blood urea nitrogen values in ICR mice after intraperitoneal administration at an equivalent molar dose of the LD50 of […](13 mg/kg) on day 3. Format: functional, organism-based. In a few lines: as §2
Experiment [6] deals with Mus musculus. The experiment is described as follows: Effect on kidney weight in ICR mice was determined after intraperitoneal administration on day 6. Format: functional, organism-based. The essentials:
as §3

In experiment [7] the test system is Mus musculus. The experiment is described as follows: Blood urea nitrogen values in ICR mice after intraperitoneal administration at an equivalent molar dose of the LD50 of […](13 mg/kg) on day 9; All death. It counts as functional, organism-based. The essentials: as §2
In experiment [8] the test system is Mus musculus. Briefly: Effect on body weight in ICR mice was determined after intraperitoneal administration on day 9; All death. Format: functional, organism-based. The essentials:
as §3

In experiment [9] the test system is Mus musculus. The experiment is described as follows: Effect on body weight in ICR mice was determined after intraperitoneal administration on day 6. Format: functional, organism-based. The essentials:
as §3

Experiment [10] relates to L1210. Briefly: Median survival time (MST) of mice bearing L1210 cells was determined at a dose of 300 mg/kg x 2 days administered ip; Toxic. Format: functional, organism-based. Also on record: dose 300 mg/kg. The settings on record: Mus musculus. The essentials: (§4)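 (BALB/c × DBA/2)F1 mice (20 g) were implanted ip with 10^4 L1210 cells. Compounds in saline (0.2 mL) were given ip on days 1 and 5; doses above 100 mg/kg were homogenized with Nikkol (7× by weight). Activity was scored as median survival time of treated mice and expressed as T/C, the ratio of treated to control median survival time.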

Experiment [11] relates to L1210. The experiment is described as follows: Ratio of median survival time of the mice bearing L1210 cells in treated(T) vs. control(C) at a dose of 25 mg/kg x 2 days. It counts as functional, organism-based. Also on record: dose 25 mg/kg. The settings on record: Mus musculus. The essentials:
as §4

The subject of experiment [12] is L1210. The experiment is described as follows: Median survival time (MST) of mice bearing L1210 cells was determined at a dose of 25 mg/kg x 2 days administered ip. Format: functional, organism-based. The arrangement: dose 25 mg/kg. The settings on record: Mus musculus. In a few lines: as §4
Experiment [13] has as its system L1210. The experiment is described as follows: Median survival time (MST) of mice bearing L1210 cells was determined at a dose of 10 mg/kg x 2 days administered ip. It counts as functional, organism-based. Also on record: dose 10 mg/kg. The note with it: Mus musculus. In a few lines:
as §4

For experiment [14], the system named is Mus musculus. Briefly: Effect on kidney weight in ICR mice was determined after intraperitoneal administration on day 9. Format: functional, organism-based. In a few lines: as §3
In experiment [15] the test system is Mus musculus. The experiment is described as follows: Blood urea nitrogen values in ICR mice after intraperitoneal administration at an equivalent molar dose of the LD50 of […](13 mg/kg) on day 9. Format: functional, organism-based. The essentials:
as §2

Experiment [16] relates to L1210. Briefly: Ratio of median survival time of the mice bearing L1210 cells in treated(T) vs. control(C) at a dose of 100 mg/kg x 2 days. It counts as functional, organism-based. The arrangement: dose 100 mg/kg. The note with it: Mus musculus. In a few lines:
as §4

Experiment [17] concerns Mus musculus. Briefly: Effect on body weight in ICR mice was determined after intraperitoneal administration on day 9. It counts as functional, organism-based. The essentials:
as §3

The subject of experiment [18] is L1210. The experiment is described as follows: Median survival time (MST) of mice bearing L1210 cells was determined at a dose of 50 mg/kg x 2 days administered ip. It counts as functional, organism-based. The arrangement: dose 50 mg/kg. The settings on record: Mus musculus. The essentials: as §4
Experiment [19] relates to L1210. Briefly: Ratio of median survival time of the mice bearing L1210 cells in treated(T) vs. control(C) at a dose of 200 mg/kg x 2 days. Format: functional, organism-based. The arrangement: dose 200 mg/kg. The note with it: Mus musculus. In a few lines:
as §4

For experiment [20], the system named is L1210. Briefly: Ratio of median survival time of the mice bearing L1210 cells in treated(T) vs. control(C) at a dose of 50 mg/kg x 2 days. It counts as functional, organism-based. Also on record: dose 50 mg/kg. The settings on record: Mus musculus. The essentials:
as §4

Experiment [21] deals with L1210. Briefly: Ratio of median survival time of the mice bearing L1210 cells in treated(T) vs. control(C) at a dose of 10 mg/kg x 2 days. It counts as functional, organism-based. Also on record: dose 10 mg/kg. The settings on record: Mus musculus. In a few lines: as §4
Experiment [22] has as its system L1210. Briefly: Median survival time (MST) of mice bearing L1210 cells was determined at a dose of 200 mg/kg x 2 days administered ip. The note with it: Mus musculus. The arrangement: dose 200 mg/kg. Format: functional, organism-based. The essentials: as §4
The subject of experiment [23] is L1210. The experiment is described as follows: Median survival time (MST) of mice bearing L1210 cells was determined at a dose of 100 mg/kg x 2 days administered ip. The note with it: Mus musculus. It counts as functional, organism-based. Also on record: dose 100 mg/kg. The essentials: as §4
Experiment [24] concerns L1210. Briefly: In vitro inhibitory effect on growth of L1210 cells; (10E-6). Format: functional, cell-based. The settings on record: Mus musculus. The essentials:
as §1

Experiment [25] relates to L1210. The experiment is described as follows: Median survival time (MST) of mice bearing L1210 cells was determined at a dose of 2 mg/kg x 2 days administered ip. Format: functional, Mus musculus. In a few lines: (§5)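 (BALB/c x DBA/2)F1 mice, 20 g, implanted ip with 10^4 L1210 cells. Test samples in saline (0.2 mL) given ip on days 1 and 5 after tumor inoculation; doses above 100 mg/kg homogenized with Nikkol (7 times by weight) as vehicle. Activity from median survival time of treated group versus control group (T/C).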

The test system of experiment [26] is L1210. The experiment is described as follows: Ratio of median survival time of the mice bearing L1210 cells in treated(T) vs. control(C) at a dose of 114 mg/kg x 2 days. Format: functional, Mus musculus. The essentials:
as §5

The test system of experiment [27] is L1210. The experiment is described as follows: Median survival time (MST) of mice bearing L1210 cells was determined at a dose of 114 mg/kg x 2 days administered ip. Format: functional, Mus musculus. In a few lines:
as §5

In experiment [28] the test system is L1210. Briefly: Ratio of median survival time of the mice bearing L1210 cells in treated(T) vs. control(C) at a dose of 2 mg/kg x 2 days. Format: functional, Mus musculus. The essentials:
as §5

[29] abbreviates: Mus musculus, L1210, read-out: IC50.

Broadly, the IC50 is the concentration at which inhibition is half-maximal. As to 3-aminocytidine-dichloroplatinum (II), the IC50 in the experiment with L1210 [1] (l1210) is 64 µg/mL; in the experiment with L1210 [1] (l1210, read-out: IC50) it was 122 µM.
Consider `N=c1ccn([C@H]2C[C@H](O)[C@@H](CO)O2)c(=O)n1N`, for which the IC50 in the experiment on L1210 [1] (setting [29]) was 2000 µg/mL and 7.18 mM.
Regarding CISPLATIN [listing 1 of 2 here], the Blood urea nitrogen in the experiment on Mus musculus [2] was 45.3 mg 100ml-1; in the experiment on Mus musculus [5] it was 37 mg 100ml-1; with Mus musculus [7] it was “All death”. Moreover, the Kidney weight in the experiment on Mus musculus [3] was 599; with Mus musculus [6] it was 555. Also, the Body weight in the experiment on Mus musculus [4] was 34; in the experiment with Mus musculus [8], “All death”; in the experiment on Mus musculus [9], 31.
As usually defined, the T/C is the result in the treated group divided by that in the control group, in per cent. Take “3-amino-2'-deoxycytidine-dichloroplatinum (II)”: the Blood urea nitrogen in the experiment with Mus musculus [2] is 28 mg 100ml-1; in the experiment with Mus musculus [5] it was 27.2 mg 100ml-1; in the experiment on Mus musculus [15] it was 26 mg 100ml-1. For the same molecule, the Kidney weight in the experiment with Mus musculus [3] stood at 626; in the experiment with Mus musculus [14], 634; in the experiment with Mus musculus [6] it was 654. The Body weight in the experiment on Mus musculus [4] is 38.3; in the experiment with Mus musculus [17], 35.5; with Mus musculus [9], 39.3. For the same molecule, the MST entry with L1210 [10] was “Toxic”; in the experiment with L1210 [12], 10.5 days; in the experiment on L1210 [13] it was 10 days; in the experiment with L1210 [18], 13 days; with L1210 [22] it was 8.5 days; in the experiment with L1210 [23], 14.5 days. The T/C in the experiment with L1210 [11] came out at 131%; in the experiment with L1210 [16], 181%; in the experiment on L1210 [19], 106%; in the experiment with L1210 [20] it was 162%; with L1210 [21], 125%.
With `N=c1c2ccn(C3O[C@H](CO)[C@@H](O)[C@H]3O)c2ncn1N` (stereo not given in full), the IC50 was found to be 8.5 µM with L1210 [24] and 2.7 µg/mL with L1210 [1] (setting [29]). Also, the MST came to 11 days in the experiment on L1210 [25] and 9.5 days in the experiment with L1210 [27]. Also, the T/C in the experiment on L1210 [26] was 95%; with L1210 [28] it was 110%.
As to `Nc1ncnc2c1ccn2[C@@H]1O[C@H](CO)[C@@H](O)[C@H]1O` [TUBERCIDIN], the 50% inhibitory concentration (IC50) with L1210 [1] (setting [29]) is 0.018 µg/mL and 67.7 nM.
As to CISPLATIN [listing 2 of 2 here], the IC50 stood at 0.19 µg/mL in the experiment with L1210 [1] (l1210) and 0.633 µM with L1210 [1] (l1210, read-out: IC50).
